Columns and labels:
[1] = target: Serine/threonine-protein kinase 4 (Homo sapiens) (UniProt Q13043); assay: Inhibition of MST1 at 10 uM
[2] = target: Serine/threonine-protein kinase PAK 6 (Homo sapiens) (UniProt Q9NQU5); assay: Inhibition of PAK6 at 10 uM
[3] = target: Interleukin-1 receptor-associated kinase 4 (Homo sapiens) (UniProt Q9NWZ3); assay: Inhibition of IRAK4 at 10 uM
[4] = target: Casein kinase II subunit alpha (Homo sapiens) (UniProt P68400); assay: Inhibition of CK2alpha1 at 10 uM
[5] = target: Ephrin type-A receptor 3 (Homo sapiens) (UniProt P29320); assay: Inhibition of EPHA3 at 10 uM
[6] = target: Ephrin type-B receptor 3 (Homo sapiens) (UniProt P54753); assay: Inhibition of EPHB3 at 10 uM
[7] = target: Homeodomain-interacting protein kinase 2 (Homo sapiens) (UniProt Q9H2X6); assay: Inhibition of HIPK2 at 10 uM
[8] = target: Ribosomal protein S6 kinase alpha-4 (Homo sapiens) (UniProt O75676); assay: Inhibition of MSK2 at 10 uM
[9] = target: Tyrosine-protein kinase receptor UFO (Homo sapiens) (UniProt P30530); assay: Inhibition of AXL at 10 uM
[10] = target: Serine/threonine-protein kinase 3 (Homo sapiens) (UniProt Q13188); assay: Inhibition of MST2 at 10 uM
[11] = target: Glycogen synthase kinase-3 beta (Homo sapiens) (UniProt P49841); assay: Inhibition of GSK3-beta at 10 uM
[12] = target: Tyrosine-protein kinase receptor TYRO3 (Homo sapiens) (UniProt Q06418); assay: Inhibition of RSE at 10 uM
[13] = target: Cyclin-dependent kinase 7/ cyclin H (Homo sapiens) (UniProt P51946+P50613); assay: Inhibition of CDK7/cyclin H/MNAT1 at 10 uM; format: protein-complex assay
[14] = target: Casein kinase I isoform gamma-1 (Homo sapiens) (UniProt Q9HCP0); assay: Inhibition of CSNK1G1 at 10 uM
Rattus norvegicus = assay: Antiinflammatory activity in Lewis rat assessed as inhibition of LPS-induced TNFalpha release at 5 mg/kg administered before LPS challenge and measured after 4 hrs by ELISA; format: functional
Procedure, shortened: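 Rat LPS challenge. The compound was given at –4 h relative to LPS, at the dose in mg/kg shown for each line. Read-out is percent inhibition of TNFα.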

[15] = target: Proto-oncogene tyrosine-protein kinase Src (Homo sapiens) (UniProt P12931); assay: Inhibition of SRC at 10 uM
[16] = tested on: Receptor-type tyrosine-protein kinase FLT3 (Homo sapiens), P36888 [D835Y]; assay: Inhibition of FLT3 D835Y (mutant) at 10 uM
[17] = target: Rho-associated protein kinase 1 (Homo sapiens) (UniProt Q13464); assay: Inhibition of ROCK1 at 10 uM
[18] = tested on: Platelet-derived growth factor receptor alpha (Homo sapiens), P16234 [T674I]; assay: Inhibition of PDGFRalpha T674I (mutant) at 10 uM
[19] = Metabolic stability in rat liver microsomes assessed as compound remaining at 2 uM after 45 mins by LC/MS analysis; format: ADME, Microsome; settings: read-out: Stability
[20] = target: Serine/threonine-protein kinase PAK 2 (Homo sapiens) (UniProt Q13177); assay: Inhibition of PAK2 at 10 uM
[21] = target: Serine/threonine-protein kinase Sgk3 (Homo sapiens) (UniProt Q96BR1); assay: Inhibition of SGK3 at 10 uM
[22] = target: Megakaryocyte-associated tyrosine-protein kinase (Homo sapiens) (UniProt P42679); assay: Inhibition of MATK at 10 uM
[23] = target: Serine/threonine-protein kinase mTOR (Homo sapiens) (UniProt P42345); assay: Inhibition of mTOR at 10 uM
[24] = target: MAP kinase-activated protein kinase 3 (Homo sapiens) (UniProt Q16644); assay: Inhibition of MAPKAPK3 at 10 uM
[25] = target: Platelet-derived growth factor receptor beta (Homo sapiens) (UniProt P09619); assay: Inhibition of PDGFRbeta at 10 uM
[26] = target: Ephrin type-A receptor 2 (Homo sapiens) (UniProt P29317); assay: Inhibition of EPHA2 at 10 uM
[27] = target: High affinity nerve growth factor receptor (Homo sapiens) (UniProt P04629); assay: Inhibition of TRKA at 10 uM
[28] = target: Ribosomal protein S6 kinase alpha-6 (Homo sapiens) (UniProt Q9UK32); assay: Inhibition of RSK4 at 10 uM
[29] = target: Mitogen-activated protein kinase 14 (Homo sapiens, UniProt Q16539); assay: Inhibition of p38alpha at 10 uM
[30] = target: Calcium/calmodulin-dependent protein kinase type II subunit alpha (Homo sapiens) (UniProt Q9UQM7); assay: Inhibition of CAMK2alpha at 10 uM
[31] = tested on: Tyrosine-protein kinase JAK2 (Homo sapiens), O60674 [V617F]; assay: Inhibition of JAK2 V617F (mutant) at 10 uM
[32] = target: Serine/threonine-protein kinase SIK2 (Homo sapiens) (UniProt Q9H0K1); assay: Inhibition of SNF1LK2 at 10 uM
[33] = Oral bioavailability in Sprague-Dawley rat; format: ADME, organism-based; settings: in vivo
[34] = target: Tyrosine-protein kinase JAK2 (Homo sapiens) (UniProt O60674); assay: Inhibition of JAK2 at 10 uM
[35] = target: Dual specificity tyrosine-phosphorylation-regulated kinase 1A (Homo sapiens) (UniProt Q13627); assay: Inhibition of DYRK1A at 10 uM
[36] = target: Activin receptor type-1B (Homo sapiens) (UniProt P36896); assay: Inhibition of ALK4 at 10 uM
[37] = target: Inhibitor of nuclear factor kappa-B kinase subunit alpha (Homo sapiens) (UniProt O15111); assay: Inhibition of IKKalpha at 10 uM
[38] = target: G protein-coupled receptor kinase 4 (Homo sapiens) (UniProt P32298); assay: Inhibition of GRK4 at 10 uM
[39] = target: Serine/threonine-protein kinase N1 (Homo sapiens) (UniProt Q16512); assay: Inhibition of PRK1 at 10 uM
[40] = target: Dual specificity protein kinase CLK3 (Homo sapiens) (UniProt P49761); assay: Inhibition of CLK3 at 10 uM
[41] = tested on: Tyrosine-protein kinase ABL1 (Homo sapiens), P00519 [T315I]; assay: Inhibition of ABL1 T315I (mutant) at 10 uM
[42] = target: Protein-tyrosine kinase 6 (Homo sapiens) (UniProt Q13882); assay: Inhibition of Brk at 10 uM
[43] = target: Aurora kinase A (Homo sapiens) (UniProt O14965); assay: Inhibition of Aurora A at 10 uM
[44] = target: Mitogen-activated protein kinase 11 (Homo sapiens) (UniProt Q15759); assay: Inhibition of p38beta at 10 uM
[45] = target: RAC-gamma serine/threonine-protein kinase (Homo sapiens) (UniProt Q9Y243); assay: Inhibition of AKT3 at 10 uM
Chain of RAC-gamma serine/threonine-protein kinase (Homo sapiens) (Q9Y243 whole entry): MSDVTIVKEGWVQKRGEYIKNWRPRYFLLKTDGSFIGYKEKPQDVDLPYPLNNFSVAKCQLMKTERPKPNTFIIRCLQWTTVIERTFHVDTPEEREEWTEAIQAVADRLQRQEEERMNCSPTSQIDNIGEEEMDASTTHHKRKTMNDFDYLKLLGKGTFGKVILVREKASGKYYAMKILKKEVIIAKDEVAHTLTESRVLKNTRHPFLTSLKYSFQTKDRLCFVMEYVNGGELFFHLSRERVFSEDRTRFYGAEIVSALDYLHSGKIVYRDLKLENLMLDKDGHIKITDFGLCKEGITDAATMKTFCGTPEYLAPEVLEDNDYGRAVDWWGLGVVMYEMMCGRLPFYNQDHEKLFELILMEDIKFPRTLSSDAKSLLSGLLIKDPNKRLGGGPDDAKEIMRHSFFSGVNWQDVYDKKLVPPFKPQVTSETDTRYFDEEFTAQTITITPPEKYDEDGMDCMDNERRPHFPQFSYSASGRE

Chain of High affinity nerve growth factor receptor (Homo sapiens) (P04629 33-796 limits assumed): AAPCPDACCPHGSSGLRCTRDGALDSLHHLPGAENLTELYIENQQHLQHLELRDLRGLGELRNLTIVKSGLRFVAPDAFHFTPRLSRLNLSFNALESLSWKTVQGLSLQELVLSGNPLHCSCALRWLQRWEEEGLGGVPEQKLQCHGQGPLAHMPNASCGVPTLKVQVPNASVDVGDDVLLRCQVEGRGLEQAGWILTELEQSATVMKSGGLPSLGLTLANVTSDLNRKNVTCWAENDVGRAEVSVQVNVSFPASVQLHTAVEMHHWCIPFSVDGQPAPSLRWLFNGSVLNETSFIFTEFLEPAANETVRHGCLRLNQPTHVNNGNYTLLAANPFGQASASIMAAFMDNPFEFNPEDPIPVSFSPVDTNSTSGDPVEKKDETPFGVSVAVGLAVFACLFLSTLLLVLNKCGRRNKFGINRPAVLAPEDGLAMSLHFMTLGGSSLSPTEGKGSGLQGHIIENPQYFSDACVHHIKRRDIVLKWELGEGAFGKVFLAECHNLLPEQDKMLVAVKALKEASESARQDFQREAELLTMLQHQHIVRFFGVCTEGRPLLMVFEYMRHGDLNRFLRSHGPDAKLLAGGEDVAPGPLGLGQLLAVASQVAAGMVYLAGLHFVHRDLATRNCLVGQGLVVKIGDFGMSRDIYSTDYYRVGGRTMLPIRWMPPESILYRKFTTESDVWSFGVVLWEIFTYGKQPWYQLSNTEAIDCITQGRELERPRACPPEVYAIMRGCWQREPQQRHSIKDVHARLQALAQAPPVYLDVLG
Chain of Serine/threonine-protein kinase PAK 2 (Homo sapiens) (Q13177 whole entry): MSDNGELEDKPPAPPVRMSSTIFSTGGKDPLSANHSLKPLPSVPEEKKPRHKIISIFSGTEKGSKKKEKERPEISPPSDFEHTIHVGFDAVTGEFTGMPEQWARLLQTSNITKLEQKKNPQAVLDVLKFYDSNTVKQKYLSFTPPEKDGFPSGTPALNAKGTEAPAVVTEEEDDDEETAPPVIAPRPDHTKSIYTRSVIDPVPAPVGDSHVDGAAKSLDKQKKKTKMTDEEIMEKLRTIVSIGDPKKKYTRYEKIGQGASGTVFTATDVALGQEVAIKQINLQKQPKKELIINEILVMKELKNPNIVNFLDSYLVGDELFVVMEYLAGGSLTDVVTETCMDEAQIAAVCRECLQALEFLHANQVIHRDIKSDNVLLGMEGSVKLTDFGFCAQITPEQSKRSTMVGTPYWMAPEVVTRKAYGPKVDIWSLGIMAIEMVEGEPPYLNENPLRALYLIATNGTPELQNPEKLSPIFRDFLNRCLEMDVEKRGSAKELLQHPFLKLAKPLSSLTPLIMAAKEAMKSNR
Chain of Serine/threonine-protein kinase PAK 6 (Homo sapiens) (Q9NQU5 whole entry, looked up): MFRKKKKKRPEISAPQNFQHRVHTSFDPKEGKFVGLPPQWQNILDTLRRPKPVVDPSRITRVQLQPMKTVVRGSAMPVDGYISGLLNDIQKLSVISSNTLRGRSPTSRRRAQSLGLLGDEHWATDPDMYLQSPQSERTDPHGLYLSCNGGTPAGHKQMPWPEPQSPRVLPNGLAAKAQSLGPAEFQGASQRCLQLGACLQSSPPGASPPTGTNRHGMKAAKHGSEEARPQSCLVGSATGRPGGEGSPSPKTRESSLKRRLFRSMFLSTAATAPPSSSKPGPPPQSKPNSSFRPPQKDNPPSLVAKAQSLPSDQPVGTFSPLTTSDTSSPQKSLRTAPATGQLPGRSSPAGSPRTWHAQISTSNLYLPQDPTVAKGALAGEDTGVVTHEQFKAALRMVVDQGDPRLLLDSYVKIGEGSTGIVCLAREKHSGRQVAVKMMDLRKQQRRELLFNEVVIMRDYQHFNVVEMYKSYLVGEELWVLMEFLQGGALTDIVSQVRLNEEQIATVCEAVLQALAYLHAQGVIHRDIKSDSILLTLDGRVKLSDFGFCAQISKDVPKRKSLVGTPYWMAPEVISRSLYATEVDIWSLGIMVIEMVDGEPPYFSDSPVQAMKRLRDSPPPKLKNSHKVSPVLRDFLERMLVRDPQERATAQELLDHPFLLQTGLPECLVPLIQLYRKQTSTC
Chain of Inhibitor of nuclear factor kappa-B kinase subunit alpha (Homo sapiens) (O15111 whole entry): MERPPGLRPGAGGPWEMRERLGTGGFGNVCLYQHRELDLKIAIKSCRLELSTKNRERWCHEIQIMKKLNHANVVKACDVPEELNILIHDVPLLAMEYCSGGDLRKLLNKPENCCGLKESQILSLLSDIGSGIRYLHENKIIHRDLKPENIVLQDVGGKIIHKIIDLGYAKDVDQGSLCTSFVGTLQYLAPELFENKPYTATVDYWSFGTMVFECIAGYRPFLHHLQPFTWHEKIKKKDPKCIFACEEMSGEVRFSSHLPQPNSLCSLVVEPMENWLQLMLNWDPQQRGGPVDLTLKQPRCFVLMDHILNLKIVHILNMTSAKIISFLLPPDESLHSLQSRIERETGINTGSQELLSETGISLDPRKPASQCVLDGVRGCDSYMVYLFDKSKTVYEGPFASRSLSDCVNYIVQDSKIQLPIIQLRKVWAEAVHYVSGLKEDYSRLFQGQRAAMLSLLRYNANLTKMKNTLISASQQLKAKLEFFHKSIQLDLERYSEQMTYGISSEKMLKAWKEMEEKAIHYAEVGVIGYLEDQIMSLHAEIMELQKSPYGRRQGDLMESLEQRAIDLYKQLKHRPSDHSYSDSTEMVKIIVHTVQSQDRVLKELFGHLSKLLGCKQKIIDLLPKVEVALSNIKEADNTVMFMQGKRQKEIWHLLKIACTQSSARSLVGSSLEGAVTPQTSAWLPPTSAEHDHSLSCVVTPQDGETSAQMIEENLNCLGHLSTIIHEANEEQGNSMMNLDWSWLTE
Chain of Ephrin type-A receptor 2 (Homo sapiens) (P29317 whole entry): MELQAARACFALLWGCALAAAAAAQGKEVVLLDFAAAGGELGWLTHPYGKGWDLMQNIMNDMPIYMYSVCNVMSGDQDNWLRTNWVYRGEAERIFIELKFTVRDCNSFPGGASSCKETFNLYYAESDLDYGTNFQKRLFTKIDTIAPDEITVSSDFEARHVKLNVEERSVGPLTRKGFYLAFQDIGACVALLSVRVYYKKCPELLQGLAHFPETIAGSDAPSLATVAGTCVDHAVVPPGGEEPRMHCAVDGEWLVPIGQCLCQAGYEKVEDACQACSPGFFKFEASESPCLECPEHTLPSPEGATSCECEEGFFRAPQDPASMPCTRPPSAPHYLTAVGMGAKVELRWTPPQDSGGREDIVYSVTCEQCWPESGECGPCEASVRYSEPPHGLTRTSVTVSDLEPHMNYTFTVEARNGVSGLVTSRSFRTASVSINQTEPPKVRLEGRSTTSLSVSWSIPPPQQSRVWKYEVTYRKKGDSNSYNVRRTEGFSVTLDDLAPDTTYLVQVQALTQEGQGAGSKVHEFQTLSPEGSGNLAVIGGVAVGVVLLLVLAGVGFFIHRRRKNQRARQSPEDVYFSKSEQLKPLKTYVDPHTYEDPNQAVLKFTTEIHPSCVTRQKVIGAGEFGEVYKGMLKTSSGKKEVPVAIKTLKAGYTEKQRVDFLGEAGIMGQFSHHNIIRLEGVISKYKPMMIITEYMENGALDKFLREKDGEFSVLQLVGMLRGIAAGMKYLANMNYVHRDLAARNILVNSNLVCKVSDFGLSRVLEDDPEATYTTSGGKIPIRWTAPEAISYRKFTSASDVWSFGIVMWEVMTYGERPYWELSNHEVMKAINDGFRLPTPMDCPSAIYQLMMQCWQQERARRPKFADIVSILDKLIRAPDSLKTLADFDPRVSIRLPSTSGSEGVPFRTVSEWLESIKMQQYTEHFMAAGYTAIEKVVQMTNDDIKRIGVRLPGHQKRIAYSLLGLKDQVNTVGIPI
Chain of Mitogen-activated protein kinase 14 (Q16539 whole entry): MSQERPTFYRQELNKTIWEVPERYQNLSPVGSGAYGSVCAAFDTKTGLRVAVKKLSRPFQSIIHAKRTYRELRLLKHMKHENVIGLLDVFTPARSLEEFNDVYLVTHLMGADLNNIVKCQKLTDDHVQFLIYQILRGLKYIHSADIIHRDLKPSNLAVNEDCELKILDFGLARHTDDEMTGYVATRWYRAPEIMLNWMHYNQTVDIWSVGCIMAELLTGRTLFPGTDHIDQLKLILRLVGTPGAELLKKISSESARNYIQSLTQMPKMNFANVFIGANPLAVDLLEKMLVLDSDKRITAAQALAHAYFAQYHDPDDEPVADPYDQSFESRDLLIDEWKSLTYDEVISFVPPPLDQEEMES
Chain of Interleukin-1 receptor-associated kinase 4 (Homo sapiens) (Q9NWZ3 whole entry): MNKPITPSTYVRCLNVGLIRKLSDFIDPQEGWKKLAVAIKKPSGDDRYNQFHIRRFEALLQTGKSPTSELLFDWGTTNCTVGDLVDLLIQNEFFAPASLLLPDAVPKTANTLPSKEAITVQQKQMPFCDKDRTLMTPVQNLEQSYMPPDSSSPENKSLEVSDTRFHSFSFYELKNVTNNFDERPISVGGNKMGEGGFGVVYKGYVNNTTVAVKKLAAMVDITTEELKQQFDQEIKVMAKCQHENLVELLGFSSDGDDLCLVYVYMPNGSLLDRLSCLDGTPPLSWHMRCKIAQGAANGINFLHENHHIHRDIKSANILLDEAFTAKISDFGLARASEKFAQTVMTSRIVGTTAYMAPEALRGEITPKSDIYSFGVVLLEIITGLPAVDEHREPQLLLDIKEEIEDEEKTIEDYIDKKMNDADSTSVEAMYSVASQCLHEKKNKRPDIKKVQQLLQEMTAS

For `Cc1cc(OCc2ccc(F)cc2F)c(Br)c(=O)n1Cc1ccc(CN(C)C)cc1`, the inhibition [1] was under 50%, the inhibition [2] was under 50% and the inhibition [3] was under 50%. For the same compound, the inhibition [4] was under 50%, the inhibition [5] was under 50% and the inhibition [6] was under 50%. The inhibition [7] was under 50%, the inhibition [8] was under 50% and the inhibition [9] was under 50%. The inhibition [10] was under 50%, the inhibition [11] was under 50% and the inhibition [12] was under 50%. For the same compound, the inhibition [13] was under 50%, the inhibition [14] was under 50% and the inhibition in vivo at 5 mg/kg (Rattus norvegicus) was 87%. It also gave an inhibition [15] of under 50%, an inhibition [16] of under 50% and an inhibition [17] of under 50%. It also gave an inhibition [18] of under 50%, a remaining at 0.75 h, 2 µM [19] of 53% and an inhibition [20] of under 50%. The inhibition [21] was under 50%, the inhibition [22] was under 50% and the inhibition [23] was under 50%. It also gave an inhibition [24] of under 50%, an inhibition [25] of under 50% and an inhibition [26] of under 50%. It also gave an inhibition [27] of under 50%, an inhibition [28] of under 50% and an inhibition [29] of 100%. For the same compound, the inhibition [30] was under 50%, the inhibition [31] was under 50% and the inhibition [32] was under 50%. It also gave a bioavailability [33] of 91%, an inhibition [34] of under 50% and an inhibition [35] of under 50%. The inhibition [36] was under 50%, the inhibition [37] was under 50% and the inhibition [38] was under 50%. The inhibition [39] was under 50%, the inhibition [40] was under 50% and the inhibition [41] was under 50%. The inhibition [42] was under 50%, the inhibition [43] was under 50% and the inhibition [44] was 99%. It also gave an inhibition [45] of under 50%.

Reference: ChEMBL document CHEMBL1154277, “Discovery of N-substituted pyridinones as potent and selective inhibitors of p38 kinase” (Bioorg Med Chem Lett, 2009)
